Most compounds without a hit are left out; they make up all but 1.3% or so of the library.
sPLA2-III inh – Inhibits HGIII-sPLA2 liposome hydrolysis, primary screen | QFRET BODIPY PC-A2 liposome hydrolysis, fluorescence | inhibition, % at 12.2 µM | actives 0.56% (n = 370,000) | Q9NZ20;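 active = inhibition above mean plus 3 SD of compounds lying within the high and low control bounds, cut at about 19% in these data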;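 also: 0% = median of test compound wells and 100% = no enzyme DMSO wells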
Target sequence (Q9NZ20 whole entry, looked up): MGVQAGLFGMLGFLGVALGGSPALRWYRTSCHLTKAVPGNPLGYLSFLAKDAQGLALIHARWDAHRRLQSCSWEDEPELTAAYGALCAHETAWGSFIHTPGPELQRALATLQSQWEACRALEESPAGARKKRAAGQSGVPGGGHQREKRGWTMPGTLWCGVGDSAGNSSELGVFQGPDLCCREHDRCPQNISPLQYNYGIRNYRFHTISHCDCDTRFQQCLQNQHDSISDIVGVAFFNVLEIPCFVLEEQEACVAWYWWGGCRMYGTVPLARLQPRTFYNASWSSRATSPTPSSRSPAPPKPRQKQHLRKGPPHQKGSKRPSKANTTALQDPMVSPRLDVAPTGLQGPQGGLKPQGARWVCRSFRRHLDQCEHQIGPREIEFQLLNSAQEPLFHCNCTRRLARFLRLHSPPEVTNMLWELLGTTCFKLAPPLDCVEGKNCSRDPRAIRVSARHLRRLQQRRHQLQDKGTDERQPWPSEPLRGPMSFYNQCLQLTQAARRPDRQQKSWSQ
MT1-MMP act inh – blocks activation of human MT1-MMP; AID 651647; GFP/RFP ratio change, % at 20 µM; actives 0.061% (n = 360,000); HT1080 RFP-PRO-GFP cells, GFP/RFP ratio fluorescence, overnight; percent of plate control window, DMSO zero;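 active = GFP/RFP ratio change of at least 30% with cell ATP level not reduced by more than half and red fluorescence within 50% of control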
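Material – HT1080 RFP-PRO-GFP cells · Control set – DMSO wells and RFP-L50D-GFP cells · Incubation – overnight cell settling, then overnight compound exposure, 37 °C, 5% CO2 · Compound dosing – single-point 20 µM compound, 1% DMSO · Read-out – GFP/RFP fluorescence ratio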
Efflux pump mplx – inhibitors of Candida antifungal efflux pumps expressed in yeast | inhibition, % at 10 µM | S. cerevisiae Candida pump triplex, Nile Red efflux | actives 0.44% (n = 330,000);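 active = plate passing quality check with inhibition over a set limit, or well fluorescence over plate mean plus 4 SD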;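 also: Nile Red retained in pooled yeast measured as flow cytometry median fluorescence; 0% = buffer negative control and 100% = Enniatin B positive control; higher means more Nile Red kept so more efflux inhibition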
H9c2 TAG inh – reduces triacylglycerol accumulation in H9c2 cells | actives 0.66% (n = 230,000) | AID 651582 | Nile Red lipid (TAG) fluorescence; cells loaded with 200 µM oleic acid | inhibition, % at 12.5 µM;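 active = pattern-corrected inhibition of lipid staining of at least 50% with the nuclear-stain viability signal not falling by more than 50%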;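 also: 0% = DMSO wells and 100% = triacsin C control wells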
TAG conf – confirmation of triacylglycerol accumulation inhibitors. shares compounds with H9c2 TAG inh. H9c2 lipid accumulation, Nile Red fluorescence; cells loaded with 200 µM oleic acid. inhibition, % at 12.5 µM. actives 71% (n = 990);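 active = mean inhibition across replicates of 40% or more; inactive = mean inhibition below 40%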;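 also: plate controls were DMSO only wells for no effect and Triacsin C treated wells for full effect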
* hit, by the source's call; / = not tested or not shown; ! = not active in a repeat.

SMILES | sPLA2-III inh | MT1-MMP act inh | Efflux pump mplx | H9c2 TAG inh | TAG conf
COc1nc2ccccc2nc1CCC(=O)O | 5 | -5 | 0 | 11 | /
CN(C)/C=C1\N=C(c2ccccc2)OC1=O | 5 | 4 | 0 | / | /
COc1ccc(CCNC(=O)Cc2cc(OCc3ccccc3)c(OC)cc2[N+](=O)[O-])cc1OC | 6 | / | 0 | 63* | 33
CC1(C)CC(=O)C2=C(C1)NC(SCC(=O)Nc1ccccc1)=C(C#N)C21CCCCC1 | 0 | 0 | 0 | 58* | 31
c1ccc(-c2cc(N3CCOCC3)nc(-c3ccccc3)n2)cc1 | -1 | -3 | 0 | / | /
CC(=C\C=O)/C(C)=C/CC[C@@H]1O[C@@H]2C[C@@H]3O[C@](C)(C[C@H]4C[C@H](O)[C@@H]5O[C@@H]6C[C@H](O)[C@@H](C)O[C@@]6(C)CC[C@H]5O4)[C@@H](O)CC[C@@]3(C)O[C@H]2[C@@H](O)[C@@H]1C | 5 | / | / | / | /
C[C@@H]1CN([C@@H](C)CO)C(=O)c2cc(N(C)C)ccc2O[C@@H]1CN(C)Cc1ccncc1 | 8 | -6 | 0 | 61* | 11
Cc1cc(N/N=C/c2ccc(F)cc2)nc(-n2nc(C)cc2C)n1 | -6 | 1 | 0 | 57* | 53*
O=C(Nc1ccccc1N1CCCCC1)c1ncoc1-c1ccc(F)cc1 | 3 | -4 | 0 | 55* | 43*
CCN(CC)S(=O)(=O)c1ccc(C)c(C)c1 | -2 | 1 | 0 | -5 | /
COC(=O)C1=C(C)N(Cc2ccc(C(F)(F)F)cc2)C(=NCc2ccccc2)NC1c1ccc(C(F)(F)F)cc1 (configuration not stated) | 8 | / | / | / | /
CCN(CC)CCCN(C(=O)c1cccs1)c1nc(-c2ccc(OC)cc2)cs1 | / | -12 | 0 | 55* | 47*
Cc1ccc(-c2csc(NC(=S)NC(=O)c3ccco3)n2)cc1 | 16 | 6 | 0 | / | /
COCC(C)n1c(SC(C)C(=O)NC2CCCCC2C)nc2ccccc2c1=O (configuration not stated) | 1 | -2 | 1 | 4 | /
COc1ccc(CCC(=O)NNC(=O)Nc2cccc(Cl)c2)cc1 | -10 | -2 | 0 | 2 | /
Cc1cc(NC(=O)c2cc(-c3ccncc3)nc3c(C)cccc23)no1 | -5 | -6 | 0 | 64* | 66*
CC(C)(C)NCCC(O)c1cc(C(F)(F)F)nc2c(C(F)(F)F)cccc12 (configuration not stated) | -11 | -3 | / | 65* | 63*
COC(=O)/C=C/c1ccccc1S(=O)(=O)N(Cc1ccccc1)Cc1ccco1 | -11 | 5 | 0 | 54* | 48*
O=C(CCN1CCC2CCC(C2)C1)c1ccccc1 (configuration not stated) | 4 | 0 | / | 4 | /
Nc1ccccc1SCCS(=O)(=O)c1ccc(Cl)cc1 | 1 | 0 | 0 | / | /
Cc1cc(NC(=O)CSc2nc(-c3ccco3)cc(C(F)(F)F)n2)no1 | 9 | 5 | 0 | 66* | 58*
COc1cccc(NC(=O)N2CCc3nc(Nc4ccc(C(C)C)cc4)ncc3C2)c1 | -20 | 6 | / | 71* | 83*
Cc1noc(C)c1CSc1nc2[nH]ncc2c(=O)n1-c1ccccc1 | -6 | 10 | 0 | 64* | 91*
O=C(NCC1CCCCC1)c1csc([C@@H]2C[C@H](O)[C@@H](CO)O2)n1 | -2 | 1 | / | 3 | /
CSc1nc(N(C)NC(=O)c2ccc(Cl)cc2)c2ccccc2n1 | -7 | 6 | 0 | 65* | 66*
SMILES | sPLA2-III inh | MT1-MMP act inh | Efflux pump mplx | H9c2 TAG inh | TAG conf
O=C(c1ccoc1)N1CCN(c2cc(-c3ccncc3)nc3cc(-c4cccc(Cl)c4)nn23)CC1 | -9 | -13 | / | 63* | 49*
COC(=O)c1cc(S(=O)(=O)N2CCN(c3cccc(Cl)c3)CC2)c[nH]1 | / | 3 | 0 | -19 | /
Cc1ccc(C(=O)NN(C)c2nc3ccccc3nc2C(F)(F)F)cc1 | -3 | -6 | 0 | 5 | /
CN(c1ccccc1)S(=O)(=O)c1cccc(NC(=O)c2cc(=O)c3ccccc3o2)c1 | -1 | -3 | 0 | 8 | /
CCOc1ccc2nc(NC(=O)CN3CCN(C)CC3)sc2c1 | 4 | 0 | 0 | 68* | 38
COc1ccc(Cc2nnc(NC(=O)CSc3ccc(C)cc3)s2)cc1OC | -3 | -1 | 0 | / | /
CCOC(=O)N1CCN(C(=O)C2CCC(=O)N(Cc3cccc(C(F)(F)F)c3)C2)CC1 (configuration not stated) | 2 | 2 | 0 | -10 | /
COc1nc(NCCc2ccc(OC)c(OC)c2)nc(OC)n1 | 9 | -4 | 0 | 4 | /
CC1Cc2cc(S(=O)(=O)N3CCCCC3C)ccc2N1C(=O)C1CCC1 (configuration not stated) | -6 | 2 | 0 | / | /
O=C(NCCOc1nc(N2CCOCC2)nc(N2CCOCC2)n1)Nc1ccccc1 | 6 | -3 | 0 | 54* | 30
O=[N+]([O-])c1ccc(Nc2nc(N3CCOCC3)nc(N3CCOCC3)n2)cc1 | 14 | 0 | 0 | 53* | 61*
COc1ccc(-c2cnc(C(O)c3ccc(C(C)(C)C)cc3)[nH]2)cc1 (configuration not stated) | -1 | 1 | / | -12 | /
c1ccc(CNc2nc(NCC3CC3)nc3cc(-c4ccccc4)sc23)cc1 | -2 | 2 | / | 21 | /
COc1ccc(CC(N)c2csc(NC(=O)Nc3ccccc3-c3ccccc3)n2)cc1 (configuration not stated) | 11 | -10 | / | 73* | 87*
COc1ccc2[nH]c3c(c2c1)CCN1C(=O)C(CC(=O)NC/C=C(\C)CCC=C(C)C)C[C@H](C(=O)N(C(C)C)C(C)C)[C@@]31C (some centres not stated) | -2 | -22 | 0 | 55* | 55*
S=C(NCCCN1CCOCC1)Nc1cccc(Cl)c1 | 3 | -2 | 0 | 19 | /
O=C(O)CCCN1C(=O)/C(=C/C=C/c2ccco2)SC1=S | -13 | 4 | 0 | -11 | /
Cc1nn2c(-c3ccccn3)ccnc2c1Cl | 6 | -2 | 0 | 9 | /
CN(C)/C=C1\C(=O)N(C)N=C1C(F)(F)F | -1 | 5 | 0 | 8 | /
O=C(NC(=S)N(Cc1ccccc1)Cc1ccccc1)C1CCCCC1 | 5 | -8 | 0 | 54* | 0
COCCNc1nc(NCc2ccc(NC(C)=O)cc2)c2sc(-c3ccccc3)cc2n1 | -17 | -20 | / | 53* | 123*

High-throughput results: PubChem BioAssay, several laboratories
